Assay outcomes from PubChem BioAssay.
Calb biofilm kill – mixtures killing C. albicans biofilm; 0.02% of 120,000 active; inhibition, % at 7.6 µM; C. albicans biofilm persisters + clotrimazole, fluorescence viability; primary screen in compound mixtures of four per well;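 further: compounds exposed to preformed 24 h biofilms for 48 h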
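System: C. albicans CAF4-2 wild-type biofilms; Medium: RPMI/MOPS medium, pH 7.0; Reagent: Clotrimazole, 50 µg/mL; Times: biofilm formation 24 h, compound exposure 48 h, 37 °C; Detection: 2-h Alamar Blue fluorescence, 535/590 nm excitation/emission; Evaluation: percent inhibition of biofilm viability.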
ROMK mod – modulators of human ROMK potassium channel; P48048; Tet-inducible ROMK, thallium flux fluorescence; actives lie on both sides; B-score at 10 µM; 2% of 130,000 active; AID 1918;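 active means signal ratio slope over the read window, or its plate-corrected B-score, at least 3 SD from the plate mean, either direction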;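 further: B-score of the F/F0 ratio slope over 7 to 12 s after thallium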
Target sequence (P48048 whole entry, looked up): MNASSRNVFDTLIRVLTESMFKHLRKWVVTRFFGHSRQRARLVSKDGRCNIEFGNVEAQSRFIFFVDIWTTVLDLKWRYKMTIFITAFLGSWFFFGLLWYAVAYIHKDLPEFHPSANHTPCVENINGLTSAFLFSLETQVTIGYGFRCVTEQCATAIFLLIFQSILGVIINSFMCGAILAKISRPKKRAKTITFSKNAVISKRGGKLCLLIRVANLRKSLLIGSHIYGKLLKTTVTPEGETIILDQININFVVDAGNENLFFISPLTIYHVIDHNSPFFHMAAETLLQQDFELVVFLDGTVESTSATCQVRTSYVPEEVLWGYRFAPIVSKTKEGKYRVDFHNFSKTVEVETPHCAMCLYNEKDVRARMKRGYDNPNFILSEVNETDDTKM
ROMK retest – retested hit modulating human ROMK potassium channel | shares compounds with ROMK mod | ROMK thallium flux, fluorescence ratio; stronger effect = lower value | normalized thallium flux (F/F0 slope) at 10 µM | 54% of 3,000 active | AID 1917;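 active means Flux at 10 µM at least 3 SD below or above vehicle control mean in one or both replicates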
Each line names hits and unclear results; the compound was inactive in the other large screens (follow-up assays come after a bar, where shown). The entries come from a sample that favours hits as a whole.

COC(=O)c1cccc(NC(=O)C(C)(C)C)c1	none
CC(=O)Nc1nc2n(n1)C(c1ccc(F)cc1)C=C(c1ccccc1)N2 (configuration not stated)	none (no result: Calb biofilm kill)
N#CC1=C(N)NC(SCC(=O)Nc2ccc(Br)cc2)=C(C#N)C12CCCCC2	none (no result: Calb biofilm kill)
Nc1nc(SCCO)[nH]c(=O)c1NC(=O)c1ccccc1F	none
CCN1CCc2nc3ccccc3c(C(=O)Nc3ccc(F)cc3)c2C1	ROMK mod -3.3 | ROMK retest inactive
Cn1c(-c2c(N)n(CCc3ccccc3)c3nc4ccccc4nc23)nc2ccccc21	none (no result: Calb biofilm kill)
Cc1ccc(OCCCCNC2CCCC(C)C2C)c(C)c1 (configuration not stated)	none (no result: ROMK mod) | ROMK retest 0.0532
COCCCn1c(N)c(-c2nc3ccccc3n2C)c2nc3ccccc3nc21	ROMK mod -4.3 (no result: Calb biofilm kill) | ROMK retest 0.045
COc1cc([N+](=O)[O-])ccc1NC(=O)CSc1n[nH]c(C(C)C)n1	none
COCCn1c(C(C)C)nc2ccccc21	none
CCOC(=O)N1CCC(NS(=O)(=O)c2ccc(NC(C)=O)c(Cl)c2)CC1	none (no result: ROMK mod)
CC(C)(CO)NCc1cccc(OCc2ccc(Cl)cc2)c1	none
Cc1[nH]c2ccccc2c1CN1CCN(c2ccccn2)CC1	ROMK mod -3.67 | ROMK retest 0.0648
Cc1nc2ccccc2n1/N=C/c1cccnc1	none (no result: Calb biofilm kill)
Clc1ccc(OCCn2cnc(Cl)c2Cl)cc1	none (no result: ROMK mod)
Cc1cc(C)nc(N/N=C/C2=C(N3CCOCC3)C(=C\c3ccc(Cl)cc3)/CC2)n1	none
COc1ccccc1C1=NOC(COc2ccc3c(C)cc(=O)oc3c2)C1 (configuration not stated)	ROMK mod 3.33 | ROMK retest inactive
O=S1(=O)CCC(NC(=S)SCCOc2ccccc2)C1 (configuration not stated)	ROMK mod -5 | ROMK retest 0.068
COC(=O)COc1ccc(-c2ccc(F)cc2)cc1C=O	ROMK mod 4.7 | ROMK retest inconclusive
COC(=O)c1ccccc1NC(=O)CC#N	none (no result: Calb biofilm kill, ROMK mod) | ROMK retest inactive
COc1ccccc1N1CCN(CCCNC(=O)Nc2ccccc2)CC1	none (no result: Calb biofilm kill)
N#CCC(=O)Nc1ccc(C(=O)NCc2ccccn2)cc1	none
COc1ccccc1NC(=O)Cn1c2ccccc2c2nc3n(c(=O)c21)CCS3	none
CCOC(=O)n1c(=O)n(Cc2ccc(F)cc2)c2ccccc21	none
COC(=O)Cn1c(=O)c2c(nc3n2CC(C)CN3c2ccc(C)c(C)c2)n(C)c1=O (configuration not stated)	none (no result: ROMK mod)
O=C(O)c1ccc(N/N=C/C2=C(N3CCOCC3)C(=C\c3ccccc3)/CC2)cc1	none (no result: ROMK mod) | ROMK retest 0.045
COc1cc(/C=C2\COC/C(=C\c3ccc(O)c(OC)c3)C2=O)ccc1O	none (no result: ROMK mod)
COc1ccccc1C1C=C(c2ccccc2)Nc2nnnn21 (configuration not stated)	none (no result: ROMK mod)
CC(C)OC(=O)CC1C(=O)NCCN1C(=S)NC(=O)c1cccs1 (configuration not stated)	none
CCc1ccc(CN2CCCC(CCC(=O)N3CCN(c4ccccn4)CC3)C2)o1 (configuration not stated)	none (no result: ROMK mod)
CC1=NN(c2ccccc2)C(=O)/C1=C/c1ccc[nH]1	none
C#CCOCCOCCOCCNc1nc(N2CCN(C(=O)[C@H](Cc3cc4ccccc4[nH]3)n3cc([C@@H](N)Cc4ccc(O)cc4)nn3)CC2)nc(N2CCN(C(=O)[C@H](Cc3cc4ccccc4[nH]3)n3cc([C@@H](N)CC(C)C)nn3)CC2)n1	none (no result: ROMK mod) | ROMK retest 0.045
Cc1c(C(=O)O)cccc1-c1ccc(C=O)o1	none
Cc1cc(N)c2cc(NC(=O)/C=C/c3ccccc3Cl)ccc2n1	none (no result: ROMK mod) | ROMK retest 0.0547
CCCCCCCC[n+]1c(C)n(-c2ccccc2)c2ccc(NC(C)=O)cc21	none
CC1CCN(CCCNC(=O)c2ccc(CSCc3cccc(Cl)c3)o2)CC1	ROMK mod -4.19 (no result: Calb biofilm kill) | ROMK retest 0.053
CSc1nc2[nH]c3c(c2c2nnnn12)CCCC3	none (no result: Calb biofilm kill, ROMK mod) | ROMK retest inactive
O=C1CCc2ccccc2N1	none (no result: ROMK mod)
CCCN1CCC(=O)N([C@H](CSc2ccc(OC)cc2)CC(C)C)CC1	none (no result: ROMK mod)
CSc1ccccc1NC(=O)C(=O)c1c[nH]c2ccccc12	none
Cn1c(-c2ccc3c(c2)OCO3)cnc1NCc1cccc(Cl)c1	ROMK mod -4.8 (no result: Calb biofilm kill) | ROMK retest 0.065
O=C(Nc1cccnc1)c1ccc(Cl)c(S(=O)(=O)N2CCc3ccccc32)c1	ROMK mod -3.79 | ROMK retest 0.0664
N#CC1=C(N)C2=CCCC[C@H]2[C@H](c2cccc(F)c2)C1(C#N)C#N	ROMK mod -2.5 | ROMK retest 0.053
O=C(Nc1cccc(N=Cc2cc(Cl)cc(Br)c2O)c1)c1ccco1	ROMK mod 4.08 | ROMK retest 0.114
CCOc1ccc(NC(=O)NC(=O)N(C)S(=O)(=O)c2ccc(C)cc2)cc1	ROMK mod -2 | ROMK retest inactive
O=C(Nc1nnc(SCc2ccc(F)cc2)s1)c1ccc2c(c1)C(=O)N(c1ccccc1Cl)C2=O	none
O=C(O)C1CC=CCC1C(=O)Nc1ccc(N2CCN(Cc3ccccc3)CC2)cc1 (configuration not stated)	none
COc1ccc(Cn2nnnc2C(c2cc3cc(C)ccc3[nH]c2=O)N2CCN(C)CC2)cc1 (configuration not stated)	none | ROMK retest inactive
CCn1c(CNc2cccc(Cl)c2)nnc1SCC(=O)OC1CCCCC1	none (no result: Calb biofilm kill, ROMK mod) | ROMK retest 0.0621
CC(C)(C)n1ncc2c(=O)n(CC(=O)NCc3ccc(F)cc3)cnc21	ROMK mod 3.91 (no result: Calb biofilm kill) | ROMK retest inactive
Cc1ccccc1-n1c(SCC(=O)N(C)C2CCS(=O)(=O)C2)nnc1-c1ccncc1 (configuration not stated)	none
CCN(CC)CCN1C(=O)C(O)=C(C(=O)c2cc3cccc(OC)c3o2)C1c1ccc(F)cc1 (configuration not stated)	none (no result: ROMK mod)
COc1cccc(CNC(=O)C(c2ccc(Cl)cc2)C(C)C)c1 (configuration not stated)	none
CN1C(=O)CC(N2CCN(CCN=CC3=C(O)CC(C)(C)CC3=O)CC2)C1=O (configuration not stated)	none (no result: Calb biofilm kill)
O=C(CSc1ccc(-c2ccco2)nn1)NCc1ccccc1	none
CCn1c(=O)c(C)nn2c3ccccc3nc12	none (no result: Calb biofilm kill, ROMK mod) | ROMK retest inactive
CC1(C)CC(=O)C(C=NCCN2CCN(C3CC(=O)N(c4ccc(Cl)c(Cl)c4)C3=O)CC2)=C(O)C1 (configuration not stated)	ROMK mod -6.7 | ROMK retest inactive
CCOc1ccc(Br)cc1S(=O)(=O)Nc1cccc(S(=O)(=O)N(C)C)c1	none
CSc1nc2[nH]c3c(c2c2nncn12)CC(C)(C)OC3	none (no result: Calb biofilm kill)
COc1ccccc1NC(=O)CN1CCN(c2ccccc2)CC1	none
COc1ccc(C2=CC(=O)OC3(CCCCC3)O2)cc1	ROMK mod -2.44 (no result: Calb biofilm kill) | ROMK retest 0.0622
Cc1ccc(C)c(N2C(=O)c3cc(N4CCOCC4)c([N+](=O)[O-])cc3C2=O)c1	none
O=C(CCCc1nc(-c2ccccc2Cl)no1)NC1CCCCC1	none (no result: Calb biofilm kill)
COc1ccc(CNC(=O)N2CCN(c3ccc(F)cc3)CC2)cc1Cl	ROMK mod -3 | ROMK retest inactive
CCn1c(SCc2nc(-c3cccs3)no2)nnc1-c1c[nH]c2ccccc12	none (no result: Calb biofilm kill, ROMK mod) | ROMK retest 0.057
O=C1OCC2=C1C(c1ccc(F)cc1)CC(=O)N2c1ccccc1 (configuration not stated)	ROMK mod 3.06 | ROMK retest inactive
CCCCOc1ccc(C(=O)NC)cc1	none (no result: Calb biofilm kill)
O=C1CC(N2CCN(Cc3ccc4c(c3)OCO4)CC2)C(=O)N1c1cccc2ccccc12 (configuration not stated)	ROMK mod -3.1 | ROMK retest 0.055
O/N=C/c1cc(Br)cc(Br)c1OCc1ccccc1	none (no result: Calb biofilm kill)
COc1cc(NC(=S)N2CCC(C(N)=O)CC2)c(OC)cc1Cl	none
COCCn1c(=NC(=O)CSCC(=O)Nc2cc(C)on2)sc2cc(C(=O)OC)ccc21	none | ROMK retest inactive
CCOc1ccc(-c2nnc3sc(-c4c(OC)cccc4OC)nn23)cc1	none (no result: Calb biofilm kill)
COc1ccccc1C/C(N)=N/OC(=O)c1ccco1	none
